Measured values: ChEMBL document CHEMBL5108039, “Piperazine tethered bergenin heterocyclic hybrids: design, synthesis, anticancer activity, and molecular docking studies” (RSC Med Chem, 2022)

Columns and labels:
HCT-15 = assay: Cytotoxicity against human HCT-15 cells assessed as cell growth inhibition; format: functional, cell-based
Outline: (§1)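 Compounds were dissolved in sterile DMSO as 10 mg ml−1 stocks and tested for in vitro growth inhibition of human cancer cell lines. Doxorubicin was the standard drug and DMSO (0.01%) the vehicle control. IC50 values are reported as means.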

CAL-27 [1] = assay: Cytotoxicity against human CAL-27 cells assessed as cell growth inhibition; format: functional, cell-based; outline: as §1
SCC-9 [2] = assay: Cytotoxicity against human SCC-9 cells assessed as cell growth inhibition; format: functional, cell-based; outline: as §1
A549 = assay: Cytotoxicity against human A549 cells assessed as cell growth inhibition; format: functional, cell-based
Outline: (§2)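 Compounds were dissolved in sterile DMSO as 10 mg ml−1 stocks and tested in vitro for cytotoxicity in a cell-line panel, with DMSO (0.01%) as vehicle control and doxorubicin as standard. Mean IC50 values were reported, and the normal lung epithelial cells were tested up to 100 μM.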

MCF7 = assay: Cytotoxicity against human MCF7 cells assessed as cell growth inhibition; format: functional, cell-based; outline: as §1
[3] = Cytotoxicity against human BEAS-2B cells assessed as cell growth inhibition; format: toxicity, cell-based; outline: as §2
CAL-27 [4] = assay: Cell cycle arrest in human CAL-27 cells assessed as accumulation at G0/G1 phase at 10 uM incubated for 24 hrs by flow cytometry (reference value: 77.6 %); format: functional
CAL-27 [5] = assay: Cell cycle arrest in human CAL-27 cells assessed as accumulation at G0/G1 phase at 34 uM incubated for 24 hrs by flow cytometry (reference value: 77.6 %); format: functional
CAL-27 [6] = assay: Cell cycle arrest in human CAL-27 cells assessed as accumulation at S phase at 10 uM incubated for 24 hrs by flow cytometry (reference value: 3.6 %); format: functional
CAL-27 [7] = assay: Cell cycle arrest in human CAL-27 cells assessed as accumulation at S phase at 34 uM incubated for 24 hrs by flow cytometry (reference value: 3.6 %); format: functional
CAL-27 [8] = assay: Cell cycle arrest in human CAL-27 cells assessed as accumulation at G2/M phase at 10 uM incubated for 24 hrs by flow cytometry (reference value: 11.9 %); format: functional
CAL-27 [9] = assay: Cell cycle arrest in human CAL-27 cells assessed as accumulation at G2/M phase at 34 uM incubated for 24 hrs by flow cytometry (reference value: 11.9 %); format: functional
SCC-9 [10] = assay: Cell cycle arrest in human SCC-9 cells assessed as accumulation at G0/G1 phase at 17 uM incubated for 24 hrs by flow cytometry (reference value: 70.8 %); format: functional
SCC-9 [11] = assay: Cell cycle arrest in human SCC-9 cells assessed as accumulation at G0/G1 phase at 34 uM incubated for 24 hrs by flow cytometry (reference value: 70.8 %); format: functional
SCC-9 [12] = assay: Cell cycle arrest in human SCC-9 cells assessed as accumulation at S phase at 17 uM incubated for 24 hrs by flow cytometry (reference value: 14.4 %); format: functional
SCC-9 [13] = assay: Cell cycle arrest in human SCC-9 cells assessed as accumulation at S phase at 34 uM incubated for 24 hrs by flow cytometry (reference value: 14.4 %); format: functional
SCC-9 [14] = assay: Cell cycle arrest in human SCC-9 cells assessed as accumulation at G2/M phase at 17 uM incubated for 24 hrs by flow cytometry (reference value: 14.2 %); format: functional
SCC-9 [15] = assay: Cell cycle arrest in human SCC-9 cells assessed as accumulation at G2/M phase at 34 uM incubated for 24 hrs by flow cytometry (reference value: 14.2 %); format: functional
CAL-27 [16] = assay: Induction of apoptosis in human CAL-27 cells assessed as live cells at 10 uM incubated for 24 hrs by Annexin V-FITC/PI staining based flow cytometric analysis (reference value: 99.8 %); format: functional
Outline: (§3)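 CAL27 cells were treated with vehicle, doxorubicin or test compounds at 10–63 μM, and apoptosis was assessed by annexin V–FITC/PI staining with flow cytometry. Cells were scored as live, early apoptotic, late apoptotic or necrotic. The vehicle was DMSO (0.01%).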

CAL-27 [17] = assay: Induction of apoptosis in human CAL-27 cells assessed as early apoptotic cells at 10 uM incubated for 24 hrs by Annexin V-FITC/PI staining based flow cytometric analysis (reference value: 0.1 %); format: functional; outline: as §3
CAL-27 [18] = assay: Induction of apoptosis in human CAL-27 cells assessed as late apoptotic cells at 10 uM incubated for 24 hrs by Annexin V-FITC/PI staining based flow cytometric analysis (reference value: 0.1 %); format: functional; outline: as §3
CAL-27 [19] = assay: Induction of apoptosis in human CAL-27 cells assessed as necrotic cells at 10 uM incubated for 24 hrs by Annexin V-FITC/PI staining based flow cytometric analysis (reference value: 0.0 %); format: functional; outline: as §3
CAL-27 [20] = assay: Induction of apoptosis in human CAL-27 cells assessed as live cells at 34 uM incubated for 24 hrs by Annexin V-FITC/PI staining based flow cytometric analysis (reference value: 99.8 %); format: functional; outline: as §3
CAL-27 [21] = assay: Induction of apoptosis in human CAL-27 cells assessed as early apoptotic cells at 34 uM incubated for 24 hrs by Annexin V-FITC/PI staining based flow cytometric analysis (reference value: 0.1 %); format: functional; outline: as §3
CAL-27 [22] = assay: Induction of apoptosis in human CAL-27 cells assessed as late apoptotic cells at 34 uM incubated for 24 hrs by Annexin V-FITC/PI staining based flow cytometric analysis (reference value: 0.1 %); format: functional; outline: as §3
CAL-27 [23] = assay: Induction of apoptosis in human CAL-27 cells assessed as necrotic cells at 34 uM incubated for 24 hrs by Annexin V-FITC/PI staining based flow cytometric analysis (reference value: 0.0 %); format: functional
SCC-9 [24] = assay: Induction of apoptosis in human SCC-9 cells assessed as live cells at 17 uM incubated for 24 hrs by Annexin V-FITC/PI staining based flow cytometric analysis (reference value: 95.7 %); format: functional
SCC-9 [25] = assay: Induction of apoptosis in human SCC-9 cells assessed as early apoptotic cells at 17 uM incubated for 24 hrs by Annexin V-FITC/PI staining based flow cytometric analysis (reference value: 2.8 %); format: functional
SCC-9 [26] = assay: Induction of apoptosis in human SCC-9 cells assessed as late apoptotic cells at 17 uM incubated for 24 hrs by Annexin V-FITC/PI staining based flow cytometric analysis (reference value: 1.4 %); format: functional
SCC-9 [27] = assay: Induction of apoptosis in human SCC-9 cells assessed as necrotic cells at 17 uM incubated for 24 hrs by Annexin V-FITC/PI staining based flow cytometric analysis (reference value: 0.1 %); format: functional
SCC-9 [28] = assay: Induction of apoptosis in human SCC-9 cells assessed as live cells at 34 uM incubated for 24 hrs by Annexin V-FITC/PI staining based flow cytometric analysis (reference value: 95.7 %); format: functional
SCC-9 [29] = assay: Induction of apoptosis in human SCC-9 cells assessed as early apoptotic cells at 34 uM incubated for 24 hrs by Annexin V-FITC/PI staining based flow cytometric analysis (reference value: 2.8 %); format: functional
SCC-9 [30] = assay: Induction of apoptosis in human SCC-9 cells assessed as late apoptotic cells at 34 uM incubated for 24 hrs by Annexin V-FITC/PI staining based flow cytometric analysis (reference value: 1.4 %); format: functional
SCC-9 [31] = assay: Induction of apoptosis in human SCC-9 cells assessed as necrotic cells at 34 uM incubated for 24 hrs by Annexin V-FITC/PI staining based flow cytometric analysis (reference value: 0.1 %); format: functional

COc1c(O)c(CN2CCN(CC(=O)Nc3nc(-c4ccccc4)cs3)CC2)c2c(c1O)C1O[C@H](CO)[C@@H](O)[C@H](O)C1OC2=O (some centres undefined)
IC50 (HCT-15): 69.7 µM
IC50 (CAL-27 [1]): 20.7 µM
IC50 (SCC-9 [2]): 34.4 µM
IC50 (A549): > 100 µM
IC50 (MCF7): > 100 µM
IC50 [3]: > 100 µM
Activity (CAL-27 [4]): 87.4%
Activity (CAL-27 [5]): 85.6%
Activity (CAL-27 [6]): 2.9%
Activity (CAL-27 [7]): 4.1%
Activity (CAL-27 [8]): 10.6%
Activity (CAL-27 [9]): 10.8%
Activity (SCC-9 [10]): 71%
Activity (SCC-9 [11]): 73.6%
Activity (SCC-9 [12]): 16.5%
Activity (SCC-9 [13]): 12.6%
Activity (SCC-9 [14]): 11.8%
Activity (SCC-9 [15]): 10.3%
Activity (CAL-27 [16]): 94.5%
Activity (CAL-27 [17]): 1.2%
Activity (CAL-27 [18]): 2.2%
Activity (CAL-27 [19]): 2%
Activity (CAL-27 [20]): 88.7%
Activity (CAL-27 [21]): 2.2%
Activity (CAL-27 [22]): 4.8%
Activity (CAL-27 [23]): 4.3%
Activity (SCC-9 [24]): 28%
Activity (SCC-9 [25]): 28.8%
Activity (SCC-9 [26]): 42%
Activity (SCC-9 [27]): 1.3%
Activity (SCC-9 [28]): 20.2%
Activity (SCC-9 [29]): 32.4%
Activity (SCC-9 [30]): 45.6%
Activity (SCC-9 [31]): 1.8%
